The subject of one data set is advanced solid tumors. Put plainly: APG-1387 monotherapy phase I trial: antitumor activity. Format: in vivo, human.
Data set [1] concerns NK cell (CD3, −CD16+, and CD56+) populations. Put plainly: Combination trial: peripheral blood lymphocyte subsets by flow cytometry. Format: in vivo, human. In outline: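 Combination regimen: toripalimab 240 mg i.v. Q3W plus test compound i.v., either 20–30 mg on D1/8 (3+3 stage) or 45 mg on D1/8/15 (second stage). Peripheral blood (3 ml) was drawn on C1D1, C2D1, C3D1 and at end of treatment. Lymphocyte subsets were analysed by flow cytometry. Post-dose cell proportions were divided by each subject's baseline.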

Data set [2] in a line: APG-1387 monotherapy phase I trial: plasma pharmacokinetics. It counts as in vivo, human.
Data set [3] deals with subjects with advanced solid tumors. Put plainly: APG-1387 monotherapy phase I trial: safety. It counts as in vivo, human. In outline:
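3+3 escalation of 0.3, 0.6, 4.0, 7.0, 12, 20, 30 and 45 mg, given as 30-min i.v. infusion on D1/8/15 with a 1-week rest per 28-day cycle. Safety was monitored by vitals, examination, haematology, biochemistry, thyroid, coagulation and ECG. AEs were graded by CTCAE 4.0 from consent to 90 days after last dose. DLTs were predefined drug-related grade ≥3–4 toxicities in cycle 1. MTD was the level below that with DLTs in ≥2 of 6 subjects.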

The test system of data set [4] is IFN-γ, IL-12/IL-23p40, IL-5, and IL-6. Put plainly: Combination trial: plasma cytokines. Format: in vivo, human. The conditions noted are these: 4 and 24 h after APG-1387 dosing, 16 subjects. In short, it runs like this:
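Combination regimen: toripalimab 240 mg i.v. Q3W with the test compound i.v. weekly on D1/8 or D1/8/15. Plasma was collected on C1D1 pre-dose, at 4 and 24 h after the first test compound dose, and on C2D1 and C3D1 before toripalimab. Cytokines were measured by Meso Scale Discovery assay. Post-dose IFN-γ, IL-12, IL-5 and IL-6 were normalised to each subject's baseline.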

Data set [5] relates to patients with advanced solid tumors. Conditions: cited from earlier work.
Data set [6] deals with adults with refractory solid tumors or lymphoma. The conditions noted are these: monotherapy phase I trial; cited from earlier work.
The mark [7] stands for this setting: 28 participants, 30- and 45-mg groups.

As to `CN[C@@H](C)C(=O)N[C@H]1CN(S(=O)(=O)c2cccc(S(=O)(=O)N3CC[C@H]4CC[C@@H](C(=O)NC(c5ccccc5)c5ccccc5)N4C(=O)[C@@H](NC(=O)[C@H](C)NC)C3)c2)CC[C@H]2CC[C@@H](C(=O)NC(c3ccccc3)c3ccccc3)N2C1=O` [APG-1387], in the data set on advanced solid tumors (23 participants), the “Disease control rate (DCR)” value is reported as 21.7%. In the data set with advanced solid tumors (n 23), the “Best overall response: Complete response” value is recorded as 0 (0) n (%), the “Best overall response: Partial response” value is listed as 0 (0) n (%), the “Best overall response: Progressive disease” value is recorded as 18 (78·3) n (%) and the “Best overall response: Stable disease” value is 5 (21·7) n (%). Besides, in the data set with advanced solid tumors (n 23), the Disease control rate is reported as 5 (21·7) n (%) and the Objective response rate is 0 (0) n (%). Moreover, in the data set with advanced solid tumors (one individual with CRC, 20-mg group), the “Duration of SD with tumor reduction” value is 16 weeks. Besides, in data set [1] (45-mg dose of APG-1387, combination trial), the “NK cell populations in peripheral blood” value is “increased”. Besides, the “NK cell populations in peripheral blood” value in data set [1] (low doses of APG-1387, combination trial) is reported as “did not change significantly”. In addition, the “Increase of Cmax and AUC0-t with dose” value in data set [2] (0.3-45 mg) is reported as “approximately dose-proportional”. Moreover, in data set [2] (QW dosing schedule), the “Accumulation after multiple dosing” value is recorded as “No significant accumulation”. For the same compound, in data set [2] (range across doses), the “Mean rate of clearance” value lay within 15.9 to 60.7 L/h, the “Mean steady-state volume of distribution (Vss)” value was in the range of 10.1 to 60.1 L and the Mean terminal half-life is 44.5 to 672 min. Also, in data set [2] (range across doses, QW i.v. infusion 30 min), the “Median time to maximum plasma concentration (Cmax)” value was 0.25 to 0.50 h. Besides, the “Dose-limiting toxicities (DLT)” value in data set [3] (0.3-45 mg i.v. D1/8/15 of 28-day cycle, 28 subjects) is “no DLT occurred”. The “Subjects with TRAEs” value in data set [3] (28 participants) is listed as 21.4%. In data set [3] (28 participants, 20-mg group), this compound gave a TRAE pruritus of 3.6%. Also, in data set [3] (setting [7]), the “TRAE elevated ALT” value is given as 7.1% and the “TRAE elevated AST” value is listed as 7.1%. The compound further registered a TRAE asthenia in data set [3] (28 participants, 45-mg group) of 3.6%. The compound also returned a TRAE facial-nerve disorder in data set [3] (28 participants, all in 45-mg group) of 10.7%. Moreover, the “Participants with grade ≥3 TRAE (ALT elevation)” value in data set [3] (28 subjects) came to 3.6%. Further, in data set [3] (all doses, n = 28), the “Any TRAE, All grade” value is recorded as 6 (21·4) n (%); the “Any TRAE, Grade ≥3” value is on record as 1 (3·6) n (%); the “TRAE Alanine aminotransferase elevation, All grade” value was 2 (7·1) n (%); the “TRAE Alanine aminotransferase elevation, Grade ≥3” value is given as 1 (3·6) n (%). Also, in data set [3] (all doses, n = 28), the “TRAE Amylase elevation, All grade” value is 0 (0) n (%); the “TRAE Amylase elevation, Grade ≥3” value is given as 0 (0) n (%); the “TRAE Aspartate aminotransferase elevation, All grade” value is listed as 2 (7·1) n (%); the “TRAE Aspartate aminotransferase elevation, Grade ≥3” value was 0 (0) n (%). In data set [3] (all doses, n = 28), the “TRAE Asthenia, All grade” value is given as 1 (3·6) n (%); the “TRAE Asthenia, Grade ≥3” value is 0 (0) n (%); the “TRAE Blood creatinine elevation, All grade” value is 0 (0) n (%); the “TRAE Blood creatinine elevation, Grade ≥3” value is 0 (0) n (%). In data set [3] (all doses, n = 28), the “TRAE Decreased appetite, All grade” value is 0 (0) n (%); the “TRAE Decreased appetite, Grade ≥3” value was 0 (0) n (%); the “TRAE Facial-nerve disorder, All grade” value is 3 (10·7) n (%); the “TRAE Facial-nerve disorder, Grade ≥3” value was 0 (0) n (%). In data set [3] (all doses, n = 28), the “TRAE Headache, All grade” value was 0 (0) n (%); the “TRAE Headache, Grade ≥3” value is 0 (0) n (%); the “TRAE Hypoesthesia, All grade” value is listed as 0 (0) n (%); the “TRAE Hypoesthesia, Grade ≥3” value was 0 (0) n (%). Moreover, in data set [3] (all doses, n = 28), the “TRAE Hypogeusia, All grade” value is recorded as 0 (0) n (%); the “TRAE Hypogeusia, Grade ≥3” value is on record as 0 (0) n (%); the “TRAE Hypothyroidism, All grade” value is 0 (0) n (%); the “TRAE Hypothyroidism, Grade ≥3” value was 0 (0) n (%). Moreover, in data set [3] (all doses, n = 28), the “TRAE Immune-mediated pancreatitis, All grade” value is 0 (0) n (%); the “TRAE Immune-mediated pancreatitis, Grade ≥3” value is on record as 0 (0) n (%); the “TRAE Infusion site reaction, All grade” value is 0 (0) n (%); the “TRAE Infusion site reaction, Grade ≥3” value was 0 (0) n (%). Further, in data set [3] (all doses, n = 28), the “TRAE Leukopenia, All grade” value was 0 (0) n (%); the “TRAE Leukopenia, Grade ≥3” value is 0 (0) n (%); the “TRAE Lipase elevation, All grade” value is listed as 0 (0) n (%); the “TRAE Lipase elevation, Grade ≥3” value is 0 (0) n (%). Moreover, in data set [3] (all doses, n = 28), the “TRAE Platelet count decrease, All grade” value is reported as 0 (0) n (%); the “TRAE Platelet count decrease, Grade ≥3” value is reported as 0 (0) n (%); the “TRAE Pruritus, All grade” value is given as 1 (3·6) n (%); the “TRAE Pruritus, Grade ≥3” value was 0 (0) n (%). In data set [3] (all doses, n = 28), the “TRAE Rash, All grade” value is on record as 0 (0) n (%) and the “TRAE Rash, Grade ≥3” value was 0 (0) n (%). Moreover, the “Maximum tolerated dose (MTD)” value in data set [3] (doses up to 45 mg) is recorded as “not reached”. Besides, in data set [3] (safety population, 28 participants), the “Subjects with treatment-emergent adverse events” value is listed as 89.3%. Moreover, the “Plasma levels of IFN-γ, IL-12/IL-23p40, IL-5, and IL-6” value in data set [4] was “significantly increased”.
Consider `CN[C@@H](C)C(=O)N[C@H](C(=O)N1CCC[C@H]1c1nc(C(=O)c2ccc(F)cc2)cs1)C1CCCCC1` [LCL161], for which the “Cytokine release syndrome (CRS)” value in data set [5] (high doses of 1800, 2100, and 3000 mg) is recorded as “grade 3-4 cytokine release syndrome”. Besides, in data set [5] (monotherapy phase I trial), the “CR or PR” value is reported as “no participant had a CR or PR” and the “Subjects with best response of SD” value is 19%.
`CC[C@H](NC(=O)[C@H](C)NC)C(=O)N1C[C@@H](O)C[C@H]1Cc1c(-c2[nH]c3cc(F)ccc3c2C[C@@H]2C[C@H](O)CN2C(=O)[C@H](CC)NC(=O)[C@H](C)NC)[nH]c2cc(F)ccc12` [birinapant]: in data set [6], the “CR or PR” value is given as “no participant had a CR or PR” and the “Subjects with best response of SD” value was 28%.

The values above are taken from article PMC11338093 (ESMO Open, 2024).
